From ChEMBL document CHEMBL1157359, “Binding of ceftobiprole and comparators to the penicillin-binding proteins of Escherichia coli, Pseudomonas aeruginosa, Staphylococcus aureus, and Streptococcus pneumoniae” (Antimicrob Agents Chemother, 2007) come the findings set out here.

Molecules are shown by their SMILES. ≈ marks a conversion by molar mass, not a printed value. Bounds are passed on as bounds.

One assay relates to Staphylococcus aureus. Description: Antibacterial activity against methicillin-susceptible Staphylococcus aureus ATCC 29213 by CLSI method. Type of assay: functional.
Assay [1] can be described thus: Inhibition of bocillin FL binding to penicillin-susceptible Streptococcus pneumoniae OC 8865 penicillin-binding protein 2a. In a few lines: (§1)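 S. pneumoniae OC 8865 PBPs assayed in whole cells; drug competition followed by Bocillin FL labeling and imaging of labeled PBPs. IC50 is 50% inhibition of Bocillin FL binding compared with a no-drug control.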
Assay [2] is described as follows: Inhibition of bocillin FL binding to penicillin-resistant Streptococcus pneumoniae OC 8819 penicillin-binding protein 1b. The gist of the method:
(§2)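 Whole S. pneumoniae cells were used rather than isolated membranes. Cells were competed with drug and then labeled with Bocillin FL, and PBP bands were visualized by fluorescence imaging. IC50 is the drug concentration that inhibits Bocillin FL binding to each PBP by 50% relative to a no-drug control.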

Assay [3] in a line: Inhibition of bocillin FL binding to penicillin-resistant Streptococcus pneumoniae OC 8819 penicillin-binding protein 1a. The gist of the method: as §2
A short description of assay [4]: Inhibition of bocillin FL binding to penicillin-susceptible Streptococcus pneumoniae OC 8865 penicillin-binding protein 2b. The gist of the method: as §1
Assay [5] can be described thus: Inhibition of bocillin FL binding to penicillin-susceptible Streptococcus pneumoniae OC 8865 penicillin-binding protein 1b. In a few lines:
as §1

Assay [6] can be described thus: Inhibition of bocillin FL binding to penicillin-resistant Streptococcus pneumoniae OC 8819 penicillin-binding protein 2x. The gist of the method: as §2
For assay [7], the target named is T1, Penicillin-binding protein 4 (Staphylococcus aureus, UniProt P72355).
T1 sequence (P72355 whole entry): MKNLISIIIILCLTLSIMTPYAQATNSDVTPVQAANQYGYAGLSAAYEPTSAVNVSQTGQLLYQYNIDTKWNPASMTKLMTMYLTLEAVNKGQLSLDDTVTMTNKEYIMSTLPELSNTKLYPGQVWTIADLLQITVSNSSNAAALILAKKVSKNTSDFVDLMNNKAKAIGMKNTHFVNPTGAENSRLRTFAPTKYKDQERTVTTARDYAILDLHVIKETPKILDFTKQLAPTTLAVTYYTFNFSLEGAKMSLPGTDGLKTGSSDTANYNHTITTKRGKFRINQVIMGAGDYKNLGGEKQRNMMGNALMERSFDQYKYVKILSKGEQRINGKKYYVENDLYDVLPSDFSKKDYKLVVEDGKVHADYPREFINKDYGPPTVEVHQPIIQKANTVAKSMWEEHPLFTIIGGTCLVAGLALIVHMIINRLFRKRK
In words: Inhibition of bocillin FL binding to methicillin-susceptible Staphylococcus aureus ATCC 29213 penicillin-binding protein 4. The gist of the method: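 Isolated S. aureus ATCC 29213 PBPs exposed to drug over 0.001 μg/ml to 50 μg/ml, followed by Bocillin FL labeling and fluorescence imaging. IC50 is 50% inhibition of Bocillin FL binding relative to no-drug control.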

Assay [8] addresses T2, Penicillin-binding protein 2 (Pseudomonas aeruginosa, UniProt Q9X6V3).
T2 sequence (Q9X6V3 whole entry): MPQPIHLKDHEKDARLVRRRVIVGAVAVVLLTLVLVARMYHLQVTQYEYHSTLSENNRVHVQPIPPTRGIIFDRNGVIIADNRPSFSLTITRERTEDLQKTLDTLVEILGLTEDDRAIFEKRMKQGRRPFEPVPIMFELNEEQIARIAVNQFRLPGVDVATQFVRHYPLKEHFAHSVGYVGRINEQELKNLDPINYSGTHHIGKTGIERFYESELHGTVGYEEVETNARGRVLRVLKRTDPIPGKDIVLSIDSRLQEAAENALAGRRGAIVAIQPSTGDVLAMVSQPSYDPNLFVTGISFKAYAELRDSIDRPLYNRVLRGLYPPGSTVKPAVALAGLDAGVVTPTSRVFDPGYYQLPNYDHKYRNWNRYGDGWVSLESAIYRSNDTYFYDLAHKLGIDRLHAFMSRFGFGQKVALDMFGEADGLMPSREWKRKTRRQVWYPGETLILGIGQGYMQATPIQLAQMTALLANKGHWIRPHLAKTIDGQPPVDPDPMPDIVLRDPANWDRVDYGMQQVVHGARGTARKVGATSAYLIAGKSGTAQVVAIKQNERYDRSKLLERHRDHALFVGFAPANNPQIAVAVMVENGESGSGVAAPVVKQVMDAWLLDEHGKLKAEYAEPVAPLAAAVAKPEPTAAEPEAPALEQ
In words: Inhibition of bocillin FL binding to Pseudomonas aeruginosa PAO1 penicillin-binding protein 2. The gist of the method: (§3)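 Isolated P. aeruginosa PAO1 PBPs; drug added at 10 concentrations, 0.06 μg/ml to 32 μg/ml, before Bocillin FL labeling. Labeled PBPs imaged. IC50 is the drug level cutting Bocillin FL binding by 50% versus a no-drug sample.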

In assay [9] the target is Penicillin-binding protein 3 (Pseudomonas aeruginosa, UniProt Q51504). In words: Inhibition of bocillin FL binding to Pseudomonas aeruginosa PAO1 penicillin-binding protein 3. In a few lines: as §3
Sequence of Penicillin-binding protein 3 (Q51504 whole entry): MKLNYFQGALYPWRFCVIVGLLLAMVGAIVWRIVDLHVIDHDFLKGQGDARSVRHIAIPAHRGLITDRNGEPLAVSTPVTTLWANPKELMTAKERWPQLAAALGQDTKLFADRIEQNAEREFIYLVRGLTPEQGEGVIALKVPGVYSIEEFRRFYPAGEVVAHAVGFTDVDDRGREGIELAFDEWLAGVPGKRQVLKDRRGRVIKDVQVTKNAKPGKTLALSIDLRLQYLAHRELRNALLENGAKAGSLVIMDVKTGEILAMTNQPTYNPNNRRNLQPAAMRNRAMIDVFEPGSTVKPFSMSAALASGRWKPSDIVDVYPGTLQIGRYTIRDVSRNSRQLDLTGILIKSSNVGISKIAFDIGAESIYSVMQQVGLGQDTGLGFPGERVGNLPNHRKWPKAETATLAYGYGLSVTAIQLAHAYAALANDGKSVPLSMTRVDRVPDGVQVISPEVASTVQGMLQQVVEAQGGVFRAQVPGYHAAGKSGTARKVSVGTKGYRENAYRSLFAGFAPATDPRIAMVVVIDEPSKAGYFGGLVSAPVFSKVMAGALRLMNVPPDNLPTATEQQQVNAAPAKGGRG
Assay [10] addresses T3, Penicillin-binding protein 1B (Pseudomonas aeruginosa, UniProt Q9X6W0).
T3 sequence (Q9X6W0 whole entry): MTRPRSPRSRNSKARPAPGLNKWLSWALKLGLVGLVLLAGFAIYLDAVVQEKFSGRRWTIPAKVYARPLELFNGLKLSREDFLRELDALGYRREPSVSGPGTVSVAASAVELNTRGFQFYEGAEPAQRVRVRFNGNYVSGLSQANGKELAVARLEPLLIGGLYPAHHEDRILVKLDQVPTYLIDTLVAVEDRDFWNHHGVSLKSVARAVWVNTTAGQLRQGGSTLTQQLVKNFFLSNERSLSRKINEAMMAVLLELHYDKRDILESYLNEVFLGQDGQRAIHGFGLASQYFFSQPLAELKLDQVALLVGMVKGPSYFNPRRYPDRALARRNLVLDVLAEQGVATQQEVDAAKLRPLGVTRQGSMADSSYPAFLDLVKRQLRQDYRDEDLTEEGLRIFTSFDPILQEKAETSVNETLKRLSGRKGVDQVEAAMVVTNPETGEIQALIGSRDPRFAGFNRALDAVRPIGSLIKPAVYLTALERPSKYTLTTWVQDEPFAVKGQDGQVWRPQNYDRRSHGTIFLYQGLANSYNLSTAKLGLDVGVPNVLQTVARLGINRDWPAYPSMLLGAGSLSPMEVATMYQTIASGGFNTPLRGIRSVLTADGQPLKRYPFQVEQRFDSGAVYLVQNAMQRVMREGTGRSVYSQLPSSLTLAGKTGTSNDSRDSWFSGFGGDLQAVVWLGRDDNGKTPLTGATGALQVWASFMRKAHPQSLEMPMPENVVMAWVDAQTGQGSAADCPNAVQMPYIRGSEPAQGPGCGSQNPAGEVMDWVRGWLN
Description: Inhibition of bocillin FL binding to Pseudomonas aeruginosa PAO1 penicillin-binding protein 1b. The gist of the method: as §3

In the case of `CO/N=C(\C(=O)N[C@@H]1C(=O)N2C(C(=O)O)=C(CSc3nc(=O)c(O)nn3C)CS[C@H]12)c1csc(N)n1` (stereo in doubt) [CEFTRIAXONE], in the assay on Staphylococcus aureus, the MIC – broadly, the lowest concentration that inhibits growth of the organism – is 2 µg/mL (≈ 3.61 µM). Besides, the IC50 – broadly, the concentration that gives 50% inhibition – is 0.1 µg/mL (≈ 0.18 µM) in assay [1]; 0.02 µg/mL (≈ 0.0361 µM) in assay [2]; 0.02 µg/mL (≈ 0.0361 µM) in [3]; above 1 µg/mL in assay [4]; 0.03 µg/mL (≈ 0.0541 µM) in [5]; 8 µg/mL (≈ 14.4 µM) in assay [6]. For the same molecule, the half-maximal inhibitory concentration (IC50) in [7] was 18000 nM.

`Nc1nc(/C(=N/O)C(=O)N[C@@H]2C(=O)N3C(C(=O)O)=C(/C=C4\CCN([C@@H]5CCNC5)C4=O)CS[C@H]23)ns1` [CEFTOBIPROLE] yielded a minimum inhibitory concentration (MIC) in the assay on Staphylococcus aureus of 0.25 µg/mL (≈ 0.468 µM). The 50% inhibitory concentration (IC50) in assay [8] is 5610 nM; in assay [1], 0.03 µg/mL (≈ 0.0561 µM); in assay [3], 0.1 µg/mL (≈ 0.187 µM); in assay [9], 187 nM; in [10], 935 nM; in assay [4], 0.06 µg/mL (≈ 0.112 µM). In addition, the IC50 is 0.05 µg/mL (≈ 0.0935 µM) in [5], 1 µg/mL (≈ 1.87 µM) in assay [6] and 1870 nM in assay [7].

Consider `CC(C)(O/N=C(\C(=O)N[C@@H]1C(=O)N2C(C(=O)[O-])=C(C[n+]3ccccc3)CS[C@H]12)c1csc(N)n1)C(=O)O` [CEFTAZIDIME], for which the figures for the IC50 in assay [8], in assay [9] and in [10] were above 58500 nM, 183 nM and 9150 nM, respectively.
